What was measured:
Type in all cases: functional
COLO 205 [1] = experiment: Growth inhibition of human COLO 205 cells assessed as cell growth at 100 uM incubated for 48 hrs by sulforhodamine B assay relative to control; details: read-out: Activity
Summary of the method: (§1)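 NCI Developmental Therapeutics Program NCI60 panel. Compounds that were active in the 10 µM one-dose screen went on to dose–response testing. Growth at each concentration is expressed relative to untreated control (100%). GI50 (concentration giving 50% of maximal inhibition of proliferation) and TGI (concentration giving total growth inhibition) were derived from the curves.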

SK-MEL-28 = experiment: Growth inhibition of human SK-MEL-28 cells assessed as cell growth at 0.1 uM incubated for 48 hrs by sulforhodamine B assay relative to control; details: read-out: Activity
SF-539 [2] = experiment: Growth inhibition of human SF-539 cells assessed as cell growth at 0.1 uM incubated for 48 hrs by sulforhodamine B assay relative to control; details: read-out: Activity
NCI-H322M [3] = experiment: Growth inhibition of human NCI-H322M cells incubated for 48 hrs by sulforhodamine B assay; details: for CC50: read-out: LC50 (the source's name)
Summary of the method: (§2)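 NCI60 panel at the NCI Developmental Therapeutics Program. Only compounds active in the 10 µM screen went to dose-response testing. GI50, the concentration giving 50% of maximal inhibition of proliferation, and TGI, the concentration giving total growth inhibition, were derived from the dose-response curves.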

SR = experiment: Growth inhibition of human SR cells incubated for 48 hrs by sulforhodamine B assay
Summary of the method: (§3)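 NCI DTP 60-line human tumour panel. Dose-response curves were run only for ligands active in the initial 10 µM screen. GI50 (concentration giving 50% of maximal inhibition of proliferation) and TGI (concentration giving total growth inhibition) were derived from these curves.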

HCC 2998 = experiment: Growth inhibition of human HCC 2998 cells assessed as cell growth at 0.1 uM incubated for 48 hrs by sulforhodamine B assay relative to control; details: read-out: Activity; summary of the method: as §1
NCI-H460 [4] = experiment: Growth inhibition of human NCI-H460 cells assessed as cell growth at 1 uM incubated for 48 hrs by sulforhodamine B assay relative to control; details: read-out: Activity
M14 = experiment: Growth inhibition of human M14 cells assessed as cell growth at 100 uM incubated for 48 hrs by sulforhodamine B assay relative to control; details: read-out: Activity
A549 = experiment: Growth inhibition of human A549/ATCC cells incubated for 48 hrs by sulforhodamine B assay; details: for CC50: read-out: LC50 (the source's name); summary of the method: as §1
SNB-75 [5] = experiment: Growth inhibition of human SNB-75 cells incubated for 48 hrs by sulforhodamine B assay; summary of the method: as §3
SNB-19 = experiment: Growth inhibition of human SNB-19 cells assessed as cell growth at 0.01 uM incubated for 48 hrs by sulforhodamine B assay relative to control; details: read-out: Activity
UACC-62 [6] = experiment: Growth inhibition of human UACC-62 cells incubated for 48 hrs by sulforhodamine B assay; summary of the method: as §3
RXF 393 = experiment: Growth inhibition of human RXF 393 cells assessed as cell growth at 0.01 uM incubated for 48 hrs by sulforhodamine B assay relative to control; details: read-out: Activity
SF-539 [7] = experiment: Growth inhibition of human SF-539 cells assessed as cell growth at 100 uM incubated for 48 hrs by sulforhodamine B assay relative to control; details: read-out: Activity
HCT-116 = experiment: Growth inhibition of human HCT-116 cells assessed as cell growth at 1 uM incubated for 48 hrs by sulforhodamine B assay relative to control; details: read-out: Activity
NCI-H226 = experiment: Growth inhibition of human NCI-H226 cells incubated for 48 hrs by sulforhodamine B assay; details: for CC50: read-out: LC50 (the source's name); summary of the method: as §2
MDA-MB-231 = experiment: Growth inhibition of human MDA-MB-231 cells assessed as cell growth at 1 uM incubated for 48 hrs by sulforhodamine B assay relative to control; details: read-out: Activity
KM12 = experiment: Growth inhibition of human KM12 cells assessed as cell growth at 0.1 uM incubated for 48 hrs by sulforhodamine B assay relative to control; details: read-out: Activity
COLO 205 [8] = experiment: Growth inhibition of human COLO 205 cells assessed as cell growth at 0.1 uM incubated for 48 hrs by sulforhodamine B assay relative to control; details: read-out: Activity; summary of the method: as §1
SNB-75 [9] = experiment: Growth inhibition of human SNB-75 cells assessed as cell growth at 1 uM incubated for 48 hrs by sulforhodamine B assay relative to control; details: read-out: Activity
OVCAR-3 = experiment: Growth inhibition of human OVCAR-3 cells assessed as cell growth at 0.1 uM incubated for 48 hrs by sulforhodamine B assay relative to control; details: read-out: Activity
SNB-75 [10] = experiment: Growth inhibition of human SNB-75 cells assessed as cell growth at 0.01 uM incubated for 48 hrs by sulforhodamine B assay relative to control; details: read-out: Activity
TK-10 = experiment: Growth inhibition of human TK-10 cells incubated for 48 hrs by sulforhodamine B assay; details: for CC50: read-out: LC50 (the source's name); summary of the method: as §3
SF-295 [11] = experiment: Growth inhibition of human SF-295 cells incubated for 48 hrs by sulforhodamine B assay; summary of the method: as §3
UACC-62 [12] = experiment: Growth inhibition of human UACC-62 cells assessed as cell growth at 0.1 uM incubated for 48 hrs by sulforhodamine B assay relative to control; details: read-out: Activity
NCI-H322M [13] = experiment: Growth inhibition of human NCI-H322M cells assessed as cell growth at 1 uM incubated for 48 hrs by sulforhodamine B assay relative to control; details: read-out: Activity
U-251 = experiment: Growth inhibition of human U-251 cells assessed as cell growth at 1 uM incubated for 48 hrs by sulforhodamine B assay relative to control; details: read-out: Activity
MDA-MB-435 = experiment: Growth inhibition of human MDA-MB-435 cells assessed as cell growth at 1 uM incubated for 48 hrs by sulforhodamine B assay relative to control; details: read-out: Activity
786-0 = experiment: Growth inhibition of human 786-0 cells assessed as cell growth at 1 uM incubated for 48 hrs by sulforhodamine B assay relative to control; details: read-out: Activity; summary of the method: as §1
DU-145 = experiment: Growth inhibition of human DU-145 cells assessed as cell growth at 100 uM incubated for 48 hrs by sulforhodamine B assay relative to control; details: read-out: Activity; summary of the method: as §1
UO-31 = experiment: Growth inhibition of human UO-31 cells assessed as cell growth at 0.01 uM incubated for 48 hrs by sulforhodamine B assay relative to control; details: read-out: Activity
UACC-62 [14] = experiment: Growth inhibition of human UACC-62 cells assessed as cell growth at 0.01 uM incubated for 48 hrs by sulforhodamine B assay relative to control; details: read-out: Activity
NCI-H460 [15] = experiment: Growth inhibition of human NCI-H460 cells assessed as cell growth at 0.1 uM incubated for 48 hrs by sulforhodamine B assay relative to control; details: read-out: Activity
SF-295 [16] = experiment: Growth inhibition of human SF-295 cells assessed as cell growth at 0.1 uM incubated for 48 hrs by sulforhodamine B assay relative to control; details: read-out: Activity
OVCAR-5 = experiment: Growth inhibition of human OVCAR-5 cells incubated for 48 hrs by sulforhodamine B assay; summary of the method: as §3

CN1CCc2nc3sc(C(N)=O)c(N)c3c(-c3cccs3)c2C1
growth at 100 µM (COLO 205 [1]): -60%
growth at 0.1 µM (SK-MEL-28): 103%
growth at 0.1 µM (SF-539 [2]): 104%
GI50 (NCI-H322M [3]): 3.85 µM
TGI (NCI-H322M [3]): 88.5 µM
CC50 (NCI-H322M [3]): > 100 µM
GI50 (SR): 1.8 µM
LC50 (SR): > 100 µM
TGI (SR): 7.31 µM
growth at 0.1 µM (HCC 2998): 99%
growth at 1 µM (NCI-H460 [4]): 108%
growth at 100 µM (M14): -27%
GI50 (A549): 3.37 µM
TGI (A549): > 100 µM
CC50 (A549): > 100 µM
GI50 (SNB-75 [5]): 2.81 µM
LC50 (SNB-75 [5]): > 100 µM
TGI (SNB-75 [5]): 8.03 µM
growth at 0.01 µM (SNB-19): 103%
GI50 (UACC-62 [6]): 2.38 µM
LC50 (UACC-62 [6]): 72.2 µM
TGI (UACC-62 [6]): 6.56 µM
growth at 0.01 µM (RXF 393): 97%
growth at 100 µM (SF-539 [7]): -39%
growth at 1 µM (HCT-116): 75%
GI50 (NCI-H226): 3.16 µM
TGI (NCI-H226): > 100 µM
CC50 (NCI-H226): > 100 µM
growth at 1 µM (MDA-MB-231): 97%
growth at 0.1 µM (KM12): 105%
growth at 0.1 µM (COLO 205 [8]): 103%
growth at 1 µM (SNB-75 [9]): 99%
growth at 0.1 µM (OVCAR-3): 99%
growth at 0.01 µM (SNB-75 [10]): 95%
GI50 (TK-10): 3.32 µM
TGI (TK-10): 13.1 µM
CC50 (TK-10): > 100 µM
GI50 (SF-295 [11]): 3.61 µM
LC50 (concentration killing 50% of cells) (SF-295 [11]): > 100 µM
TGI (SF-295 [11]): > 100 µM
growth at 0.1 µM (UACC-62 [12]): 105%
growth at 1 µM (NCI-H322M [13]): 99%
growth at 1 µM (U-251): 90%
growth at 1 µM (MDA-MB-435): 90%
growth at 1 µM (786-0): 107%
growth at 100 µM (DU-145): -1%
growth at 0.01 µM (UO-31): 97%
growth at 0.01 µM (UACC-62 [14]): 99%
growth at 0.1 µM (NCI-H460 [15]): 114%
growth at 0.1 µM (SF-295 [16]): 103%

CCc1ccccc1NC(=O)c1sc2nc3c(cc2c1N)C(=O)CCC3
growth at 100 µM (COLO 205 [1]): -72%
growth at 0.1 µM (SK-MEL-28): 79%
growth at 0.1 µM (SF-539 [2]): 93%
TGI (NCI-H322M [3]): > 100 µM
CC50 (NCI-H322M [3]): > 100 µM
GI50 (SR): 0.406 µM
LC50 (SR): > 100 µM
TGI (SR): > 100 µM
growth at 0.1 µM (HCC 2998): 96%
growth at 1 µM (NCI-H460 [4]): 9%
growth at 100 µM (M14): 7%
GI50 (A549): 0.595 µM
TGI (A549): > 100 µM
CC50 (A549): > 100 µM
GI50 (SNB-75 [5]): 0.193 µM
LC50 (SNB-75 [5]): > 100 µM
TGI (SNB-75 [5]): 55.1 µM
growth at 0.01 µM (SNB-19): 91%
GI50 (OVCAR-5): 0.0392 µM
TGI (OVCAR-5): > 100 µM
CC50 (OVCAR-5; read-out: LC50 (the source's name)): > 100 µM
growth at 0.01 µM (RXF 393): 94%
growth at 100 µM (SF-539 [7]): -34%
growth at 1 µM (HCT-116): 27%
GI50 (NCI-H226): 20.1 µM
TGI (NCI-H226): > 100 µM
CC50 (NCI-H226): > 100 µM
growth at 1 µM (MDA-MB-231): 52%
growth at 0.1 µM (KM12): 92%
growth at 0.1 µM (COLO 205 [8]): 98%
growth at 1 µM (SNB-75 [9]): -8%
growth at 0.1 µM (OVCAR-3): 100%
growth at 0.01 µM (SNB-75 [10]): 73%
GI50 (TK-10): 23.2 µM
TGI (TK-10): > 100 µM
CC50 (TK-10): > 100 µM
GI50 (SF-295 [11]): 0.257 µM
LC50 (concentration killing 50% of cells) (SF-295 [11]): > 100 µM
TGI (SF-295 [11]): ≥ 100 µM
growth at 1 µM (NCI-H322M [13]): 40%
growth at 1 µM (U-251): 33%
growth at 1 µM (MDA-MB-435): -53%
growth at 1 µM (786-0): 38%
growth at 100 µM (DU-145): 2%
growth at 0.01 µM (UO-31): 90%
growth at 0.1 µM (NCI-H460 [15]): 98%
growth at 0.1 µM (SF-295 [16]): 76%

Source: ChEMBL document CHEMBL4715736, “Identification of anticancer agents based on the thieno[2,3-b]pyridine and 1H-pyrazole molecular scaffolds” (2016)
